Test results published in PMC8900268 (Journal of medicinal chemistry, 2021).

Assays:
MOLT-4 cells = assay: Apoptosis induction in MOLT-4 cells; assay type: cell-based, human; conditions: caspase-3 mediated
Summary of the method: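 MOLT-4 cells were given test compound for 16 h, then immunoblotted for cleaved and full caspase-3, cleaved and full PARP, and β-actin. Separately, cells (5×10^4/well) were pretreated ±2 μM QVD for 4 h, then given 10 nM compound for 48 h. Read by immunoblot, or by Annexin-V–Alexa Fluor 647 (1:50) plus PI (10 μg/mL) staining for 30 min at room temperature in the dark, then flow cytometry.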

BCL-2 = BCL-2 (Homo sapiens, UniProt P10415); assay: BCL-2 degradation by western blotting in MOLT-4 and RS4; assay type: cell-based; conditions: 16 h
Sequence of BCL-2 (P10415 whole entry): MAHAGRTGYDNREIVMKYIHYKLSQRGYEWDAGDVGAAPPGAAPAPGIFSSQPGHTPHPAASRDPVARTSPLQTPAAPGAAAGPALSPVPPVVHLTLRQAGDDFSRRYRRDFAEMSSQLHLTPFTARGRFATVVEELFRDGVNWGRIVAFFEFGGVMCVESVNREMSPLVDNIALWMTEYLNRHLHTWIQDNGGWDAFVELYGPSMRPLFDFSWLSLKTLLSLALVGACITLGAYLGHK

BCL-XL [1] = target: T1, BCL-XL (Homo sapiens, UniProt Q07817); assay: BCL-XL degradation in HEK 293T cells by immunoblotting; assay type: cell-based
T1 sequence (Q07817 whole entry): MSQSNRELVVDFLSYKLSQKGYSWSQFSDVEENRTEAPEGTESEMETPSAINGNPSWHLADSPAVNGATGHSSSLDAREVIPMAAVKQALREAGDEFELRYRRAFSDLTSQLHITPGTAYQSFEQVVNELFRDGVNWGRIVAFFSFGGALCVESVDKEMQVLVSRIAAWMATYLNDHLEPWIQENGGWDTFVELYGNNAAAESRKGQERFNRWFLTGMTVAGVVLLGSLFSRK
Summary of the method: (§1)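 HEK 293T cells grown in DMEM with 10% FBS and 1% penicillin–streptomycin at 37 °C, 5% CO2, then treated with test compound. Lysates made with protease/phosphatase inhibitors, run on 4–20% Tris-glycine gels and transferred to PVDF. Blocked in 5% milk/TBS-Tween. Primary antibodies overnight at 4 °C, HRP secondary, ECL detection. Cleaved PARP probed as apoptosis marker.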

BCL-2:Bim interaction = BCL-2:Bim interaction (Homo sapiens, UniProt P10415); assay: Co-immunoprecipitation of Bim with BCL-2 in RS4; assay type: cell-based; conditions: RS4;11 cells, 12 h, immunoprecipitation with BCL-2
Sequence of BCL-2:Bim interaction (P10415 whole entry): as the sequence (P10415 whole entry) above
Summary of the method: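 RS4;11 cells were treated with test compound for 12 h, ±VHL-032. Lysis in IP buffer with protease/phosphatase inhibitors, then 15000 rpm spin. 1 mg lysate was precleared with mouse IgG and protein A/G agarose for 1 h at 4 °C. IP with 2 μg anti-BCL-2 (or IgG) overnight at 4 °C, then beads for 2 h. After three washes, immunoblotted for Bim. Inputs probed for Bim, BCL-2 and β-actin. Two independent experiments.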

MCL-1 = MCL-1 levels in HEK 293T cells by immunoblotting; assay type: cell-based
Summary of the method: as §1

BCL-2 with VCB = BCL-2 with VCB (Homo sapiens, UniProt P10415+P40337); assay: AlphaLISA cell-free ternary complex formation, BCL-2 and VCB; assay type: biochemical
Sequence of BCL-2 with VCB (P10415 1-211 limits assumed): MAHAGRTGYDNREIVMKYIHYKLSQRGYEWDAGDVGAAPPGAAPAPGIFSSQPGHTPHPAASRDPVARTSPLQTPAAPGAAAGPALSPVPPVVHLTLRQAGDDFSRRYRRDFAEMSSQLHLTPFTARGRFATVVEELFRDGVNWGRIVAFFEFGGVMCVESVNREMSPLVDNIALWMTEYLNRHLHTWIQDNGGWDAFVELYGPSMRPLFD
Sequence of BCL-2 with VCB (P40337 whole entry): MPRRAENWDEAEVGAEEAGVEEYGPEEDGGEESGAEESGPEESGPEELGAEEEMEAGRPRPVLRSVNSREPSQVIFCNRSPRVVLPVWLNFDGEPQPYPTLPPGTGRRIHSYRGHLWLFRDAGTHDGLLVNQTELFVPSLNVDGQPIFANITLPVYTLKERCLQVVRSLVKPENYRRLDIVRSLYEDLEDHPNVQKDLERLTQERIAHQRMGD
Sequence of BCL-2 with VCB (Q15370 whole entry partner): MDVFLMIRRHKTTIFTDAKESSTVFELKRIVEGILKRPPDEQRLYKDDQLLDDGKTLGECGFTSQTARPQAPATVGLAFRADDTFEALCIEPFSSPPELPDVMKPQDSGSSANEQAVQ
Sequence of BCL-2 with VCB (Q15369 whole entry partner): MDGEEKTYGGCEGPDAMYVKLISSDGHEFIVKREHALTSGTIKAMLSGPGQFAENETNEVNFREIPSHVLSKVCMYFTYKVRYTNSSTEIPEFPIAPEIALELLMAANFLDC
Sequence of BCL-2 with VCB (Q13617 whole entry partner): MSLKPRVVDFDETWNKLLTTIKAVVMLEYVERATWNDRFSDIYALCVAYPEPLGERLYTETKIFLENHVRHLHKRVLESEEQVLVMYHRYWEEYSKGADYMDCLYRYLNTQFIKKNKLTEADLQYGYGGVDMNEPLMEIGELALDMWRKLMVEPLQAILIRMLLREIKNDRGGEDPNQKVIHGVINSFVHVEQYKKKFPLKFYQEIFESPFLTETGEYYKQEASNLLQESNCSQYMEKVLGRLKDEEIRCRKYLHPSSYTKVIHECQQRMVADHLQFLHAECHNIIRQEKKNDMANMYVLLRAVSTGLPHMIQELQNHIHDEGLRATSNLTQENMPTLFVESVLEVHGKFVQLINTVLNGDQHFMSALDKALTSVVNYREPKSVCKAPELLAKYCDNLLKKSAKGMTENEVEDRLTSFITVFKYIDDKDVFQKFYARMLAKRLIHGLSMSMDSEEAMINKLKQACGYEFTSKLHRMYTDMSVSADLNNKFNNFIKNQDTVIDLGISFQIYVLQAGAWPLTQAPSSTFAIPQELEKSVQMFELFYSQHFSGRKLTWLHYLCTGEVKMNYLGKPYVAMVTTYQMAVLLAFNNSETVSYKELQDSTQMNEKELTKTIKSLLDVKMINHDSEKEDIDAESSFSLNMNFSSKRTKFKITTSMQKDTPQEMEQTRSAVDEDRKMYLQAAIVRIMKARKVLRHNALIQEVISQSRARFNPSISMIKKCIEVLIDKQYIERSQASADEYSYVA
Summary of the method: (§2)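 Recombinant His-tagged BCL-2 or BCL-XL and GST-tagged VHL–elongin B–elongin C–Cul2 (VCB) were each added at 20 nM with a 4× serial dilution of test compound. Buffer: 25 mM HEPES pH 7.5, 100 mM NaCl, 0.1% BSA, 0.005% Tween 20. Incubation 30 min at room temperature, then glutathione donor beads for 15 min and anti-His acceptor beads for 45 min, both in the dark. AlphaLISA luminescence plotted against log concentration.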

BCL-XL [2] = target: T1, BCL-XL; assay: BCL-XL degradation in MOLT-4 cells by western blotting; assay type: cell-based
Summary of the method: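 MOLT-4 cells were exposed to test compound for 16 h across a concentration range. Other arms: 100 nM time course; 100 nM for 16 h, then washout; and pretreatment with 10 μM VHL-032 or 1 μM MG-132 before 12 h exposure. Lysates were immunoblotted for BCL-XL and β-actin. Band densities were normalised to β-actin. Mean ± SD of three independent experiments in triplicate.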

NCI-H146 cells = assay: Cell viability assay in NCI-H146 cells; assay type: cell-based; conditions: BCL-2/BCL-XL dual-dependent cells
Summary of the method: (§3)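 Cells were seeded at 50,000/well in complete medium and dosed 30 min later at nine concentrations in triplicate. Viability was read by MTS after 48 h. Percentage viability was fitted by non-linear regression.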

NCI-H211 cells = assay: Cell viability assay in NCI-H211 cells; assay type: cell-based; conditions: BCL-2/BCL-XL dual-dependent cells
Summary of the method: as §3

BCL-XL with VCB = BCL-XL with VCB (Homo sapiens, UniProt P40337+Q07817); assay: AlphaLISA cell-free ternary complex formation, BCL-XL and VCB; assay type: biochemical
Sequence of BCL-XL with VCB (Q07817 1-212 limits assumed): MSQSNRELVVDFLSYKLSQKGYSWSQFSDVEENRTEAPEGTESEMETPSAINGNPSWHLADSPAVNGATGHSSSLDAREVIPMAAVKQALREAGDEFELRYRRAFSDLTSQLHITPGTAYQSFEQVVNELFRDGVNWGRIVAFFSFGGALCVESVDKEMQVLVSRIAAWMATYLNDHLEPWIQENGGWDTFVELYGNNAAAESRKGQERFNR
Sequence of BCL-XL with VCB (P40337 whole entry): as the sequence (P40337 whole entry) above
Sequence of BCL-XL with VCB (Q15370 whole entry partner): as the sequence (Q15370 whole entry partner) above
Sequence of BCL-XL with VCB (Q15369 whole entry partner): as the sequence (Q15369 whole entry partner) above
Sequence of BCL-XL with VCB (Q13617 whole entry partner): as the sequence (Q13617 whole entry partner) above
Summary of the method: as §2

BCL-XL [3] = target: T1, BCL-XL; assay: BCL-XL protein levels in human platelets by western blotting; assay type: cell-based; conditions: 16 h treatment
Summary of the method: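 Platelets came from purchased human platelet-rich plasma in acid citrate buffer with 1 μM PGE1 and 0.2 units/mL apyrase (final). They were pelleted at 1200 g for 10 min, washed and resuspended in HEPES Tyrode's buffer with the same PGE1/apyrase. Platelets were treated with test compound for 16 h, then immunoblotted for BCL-XL.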

[4] = target: {BCL-2:compound:VCB} ternary complexes (Homo sapiens, UniProt P10415+P40337); assay: NanoBRET ternary complex formation with BCL-2 and VCB in live 293T cells; assay type: cell-based; conditions: 6 h
Sequence of {BCL-2:compound:VCB} ternary complexes (P10415 whole entry): as the sequence (P10415 whole entry) above
Sequence of {BCL-2:compound:VCB} ternary complexes (P40337 whole entry): as the sequence (P40337 whole entry) above
Sequence of {BCL-2:compound:VCB} ternary complexes (Q15370 whole entry partner): as the sequence (Q15370 whole entry partner) above
Sequence of {BCL-2:compound:VCB} ternary complexes (Q15369 whole entry partner): as the sequence (Q15369 whole entry partner) above
Summary of the method: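 HEK 293T cells were transfected with 1 μg HaloTag-VHL, 10 ng HiBit-BCL-2 and 10 ng LgBit. After 24 h, 2×10^4 cells/well were placed in phenol-red-free Opti-MEM with 4% FBS ± HaloTag NanoBRET 618 ligand overnight at 37 °C. Serially diluted test compound was added for 6 h, then Nano-Glo substrate. mBRET ratio calculated. Mean ± s.e.m. of two independent experiments in triplicate.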

RS4;11 cells = assay: MTS cell viability assay in RS4; assay type: cell-based; conditions: for activity loss (IC50 change) after pre-treatment with VHL-032: RS4;11 cells, 48 h, pre-treatment with VHL-032 (10 μM)

SMILES | effect on BCL-2:Bim interaction (BCL-2:Bim interaction) | formation of ternary complexes with BCL-2 and VCB (BCL-2 with VCB) | BCL-XL degradation (in words) (BCL-XL [2]) | formation of ternary complexes with BCL-XL and VCB (BCL-XL with VCB) | formation of {BCL-2:compound:VCB} ternary complexes in live cells [4] | activity loss (IC50 change) after pre-treatment with VHL-032 (RS4;11 cells) | further results
Cc1ncsc1-c1ccc([C@H](C)NC(=O)[C@@H]2C[C@@H](O)CN2C(=O)[C@@H](NC(=O)CCCCCCCCC(=O)NC[C@]2(C)CCC(c3ccc(Cl)cc3)=C(CN3CCN(c4ccc(C(=O)NS(=O)(=O)c5ccc(N[C@H](CCN6CCOCC6)CSc6ccccc6)c(S(=O)(=O)C(F)(F)F)c5)cc4)CC3)C2)C(C)(C)C)cc1 [PZ703b, N^1-(((R)-4’-Chloro-4-methyl-6-((4-(4-(((4-(((R)-4-morpholino-1-(phenylthio)butan-2-yl)amino)-3-((trifluoromethyl)sulfonyl)phenyl)sulfonyl)carbamoyl)phenyl)piperazin-1-yl)methyl)-2,3,4,5-tetrahydro-[1,1’-biphenyl]-4-yl)methyl)-N^10-((S)-1-((2S,4R)-4-hydroxy-2-(((S)-1-(4-(4-methylthiazol-5-yl)phenyl)ethyl)carbamoyl)pyrrolidin-1-yl)-3,3-dimethyl-1-oxobutan-2-yl)decanediamide] | can inhibit BCL-2:Bim interaction | can form stable ternary complexes | rapid and durable BCL-XL degradation | can form stable ternary complexes | able to form |  | induction of apoptosis in MOLT-4 cells (MOLT-4 cells): potently induced apoptosis; BCL-2 degradation (in words) (BCL-2): did not observe significant BCL-2 degradation; BCL-XL degradation in HEK 293T cells (BCL-XL [1]): effectively induce BCL-XL degradation; MCL-1 decrease in HEK 293T cells (MCL-1): no MCL-1 decrease was observed; killing of NCI-H146 cells (NCI-H146 cells): efficiently kill; killing of NCI-H211 cells (NCI-H211 cells): efficiently kill; effect on BCL-XL protein levels in platelets (BCL-XL [3]): did not cause significant changes
Cc1ncsc1-c1ccc([C@H](C)NC(=O)[C@@H]2C[C@@H](O)CN2C(=O)[C@@H](NC(=O)CCCCCCCCC(=O)NC[C@@]2(C)CCC(c3ccc(Cl)cc3)=C(CN3CCN(c4ccc(C(=O)NS(=O)(=O)c5ccc(N[C@H](CCN6CCOCC6)CSc6ccccc6)c(S(=O)(=O)C(F)(F)F)c5)cc4)CC3)C2)C(C)(C)C)cc1 [PZ703a, N^1-(((S)-4’-Chloro-4-methyl-6-((4-(4-(((4-(((R)-4-morpholino-1-(phenylthio)butan-2-yl)amino)-3-((trifluoromethyl)sulfonyl)phenyl)sulfonyl)carbamoyl)phenyl)piperazin-1-yl)methyl)-2,3,4,5-tetrahydro-[1,1’-biphenyl]-4-yl)methyl)-N^10-((S)-1-((2S,4R)-4-hydroxy-2-(((S)-1-(4-(4-methylthiazol-5-yl)phenyl)ethyl)carbamoyl)pyrrolidin-1-yl)-3,3-dimethyl-1-oxobutan-2-yl)decanediamide] |  | can form stable ternary complexes |  | can form stable ternary complexes | able to form | 2.6 fold | 
Cc1ncsc1-c1ccc([C@H](C)NC(=O)[C@@H]2C[C@H](O)CN2C(=O)[C@@H](NC(=O)CCCCCCCCC(=O)NC[C@]2(C)CCC(c3ccc(Cl)cc3)=C(CN3CCN(c4ccc(C(=O)NS(=O)(=O)c5ccc(N[C@H](CCN6CCOCC6)CSc6ccccc6)c(S(=O)(=O)C(F)(F)F)c5)cc4)CC3)C2)C(C)(C)C)cc1 [PZ703b-NC] | minimal effect |  | did not induce BCL-XL degradation |  | could not | no significant IC50 value changes | 
Cc1ncsc1-c1ccc([C@H](C)NC(=O)[C@@H]2C[C@@H](O)CN2C(=O)[C@@H](NC(=O)CCCCCCCCC(=O)NCC2(C)CCC(c3ccc(Cl)cc3)=C(CN3CCN(c4ccc(C(=O)NS(=O)(=O)c5ccc(N[C@H](CCN6CCOCC6)CSc6ccccc6)c(S(=O)(=O)C(F)(F)F)c5)cc4)CC3)C2)C(C)(C)C)cc1 (stereo partly drawn) [PP5, N^1-((4’-Chloro-4-methyl-6-((4-(4-(((4-(((R)-4-morpholino-1-(phenylthio)butan-2-yl)amino)-3-((trifluoromethyl)sulfonyl)phenyl)sulfonyl)carbamoyl)phenyl)piperazin-1-yl)methyl)-2,3,4,5-tetrahydro-[1,1’-biphenyl]-4-yl)methyl)-N^10-((S)-1-((2S,4R)-4-hydroxy-2-(((S)-1-(4-(4-methylthiazol-5-yl)phenyl)ethyl)carbamoyl)pyrrolidin-1-yl)-3,3-dimethyl-1-oxobutan-2-yl)decanediamide] |  |  |  |  | able to form |  | 
Cc1ncsc1-c1ccc([C@H](C)NC(=O)[C@@H]2C[C@@H](O)CN2C(=O)[C@@H](NC(=O)CCCCCC(=O)NCC2(C)CCC(c3ccc(Cl)cc3)=C(CN3CCN(c4ccc(C(=O)NS(=O)(=O)c5ccc(N[C@H](CCN6CCOCC6)CSc6ccccc6)c(S(=O)(=O)C(F)(F)F)c5)cc4)CC3)C2)C(C)(C)C)cc1 (stereo partly drawn) [PP2, N^1-((4’-Chloro-4-methyl-6-((4-(4-(((4-(((R)-4-morpholino-1-(phenylthio)butan-2-yl)amino)-3-((trifluoromethyl)sulfonyl)phenyl)sulfonyl)carbamoyl)phenyl)piperazin-1-yl)methyl)-2,3,4,5-tetrahydro-[1,1’-biphenyl]-4-yl)methyl)-N^7-((S)-1-((2S,4R)-4-hydroxy-2-(((S)-1-(4-(4-methylthiazol-5-yl)phenyl)ethyl)carbamoyl)pyrrolidin-1-yl)-3,3-dimethyl-1-oxobutan-2-yl)heptanediamide] |  |  |  |  |  |  | IC50 (RS4;11 cells; Homo sapiens, RS4-11, 48 h, read-out: IC50, cell-killing potency in RS4;11): 234 ± 21.6 nM
